Compounds with a hit are over-represented: about 2.9% of the library has one in this group of screens.
T cruzi inh – T. cruzi replication inhibition; T. cruzi beta-gal in NIH3T3, luminescence, 90 h; inhibition, % (concentration not given with the values); actives 1.4% (n = 300,000); AID 1885;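 active = mean inhibition across valid replicates above about 55%, limit read from the data; inconclusive = mean below that limit but half or more replicates reach it; inactive = mean below it, under half of replicates reach it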;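 also: signal also drops with host cell toxicity which is not excluded here; 0% = plate median of DMSO wells and 100% = zero luminescence signal; higher percent means less beta-gal luminescence so fewer parasites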
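System: mouse NIH/3T3 fibroblasts infected with β-gal-expressing T. cruzi Tulahuen C4 / Input: NIH/3T3 cells, 5,000 per well / Buffer or medium: Low-serum DMEM with 2% FBS / Probe or stimulus: 5000 reporter trypomastigotes per well / Schedule: ≥90 h infection period, 3 h prior cell attachment / Measured by: GalScreen luminescence, 60 min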
hiPSC survival – increases survival of single human iPS cells; hiPSC single-cell survival, ATPlite luminescence; 100% = ROCK inhibitor wells, 0% = DMSO; survival enhancement, % at 20 µM; actives 0.044% (n = 360,000); in the data active = survival enhancement above about 18%;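 also: cells exposed to compounds for 16 hours before the ATP read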
NR1D1 modulator – modulates human Rev-erb alpha binding to DNA. P20393. actives 0.79% (n = 370,000). activity, % at 10 µM. Rev-erbα–FITC-DNA binding, fluorescence polarization, 90 min. AID 1259318;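 active = activity above about 14%, limit read from the data; passing the limit was not always enough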;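 also: 0% = DMSO wells with 35 nM protein and 100% = DMSO wells with 750 nM protein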
Target sequence (P20393 whole entry, looked up): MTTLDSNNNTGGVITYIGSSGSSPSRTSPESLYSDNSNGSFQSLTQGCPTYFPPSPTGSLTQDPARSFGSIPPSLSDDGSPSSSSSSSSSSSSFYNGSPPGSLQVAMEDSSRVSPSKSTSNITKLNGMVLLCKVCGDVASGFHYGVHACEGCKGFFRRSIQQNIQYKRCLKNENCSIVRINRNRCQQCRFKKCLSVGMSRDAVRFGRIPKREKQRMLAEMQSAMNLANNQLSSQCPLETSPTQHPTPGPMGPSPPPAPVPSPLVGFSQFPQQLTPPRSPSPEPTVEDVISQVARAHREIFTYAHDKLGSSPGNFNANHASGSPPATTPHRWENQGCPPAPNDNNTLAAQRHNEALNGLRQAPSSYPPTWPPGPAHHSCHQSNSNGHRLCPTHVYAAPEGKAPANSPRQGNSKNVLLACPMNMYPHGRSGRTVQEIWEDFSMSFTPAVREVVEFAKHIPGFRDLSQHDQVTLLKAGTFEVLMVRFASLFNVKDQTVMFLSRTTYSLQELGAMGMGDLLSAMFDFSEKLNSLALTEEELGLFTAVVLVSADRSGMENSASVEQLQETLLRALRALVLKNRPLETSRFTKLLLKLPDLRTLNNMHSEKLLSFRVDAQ
TAG inh – reduces triacylglycerol accumulation in H9c2 cells. actives 0.66% (n = 230,000). inhibition, % at 12.5 µM. Nile Red lipid (TAG) fluorescence; cells loaded with 200 µM oleic acid;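 active = pattern-corrected inhibition of lipid staining of at least 50% with the nuclear-stain viability signal not falling by more than 50%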;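 also: 0% = DMSO wells and 100% = triacsin C control wells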
beta cell repl – inducers of beta-cell replication in MIN6 cells; MIN6 cells proliferation, ATPlite luminescence, 48 h; cells starved in 0.2% serum; 100% = growth in 10% serum; proliferation, % at 10 µM; actives 0.29% (n = 330,000);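 active = compounds whose signal lies at least 3.5 SD above the mean of all wells on their plate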;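 also: 0% = DMSO-treated cells in low-serum medium and 100% = 10% serum control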
PG9 binder – PG9 antibody binding by small molecule; AID 624416; TR-FRET gp120-PG9 antibody binding; actives 0.43% (n = 360,000); inhibition, % at 6.7 µM; in the data active = inhibition above about 8.5%
* hit, by the source's call; ? = inconclusive; nt = no result shown; ! = not active in a repeat.

SMILES | T cruzi inh | hiPSC survival | NR1D1 modulator | TAG inh | beta cell repl | PG9 binder
CC1CCCN(CCCNC(=O)c2cc3c(Cl)nc4ccccc4c3s2)C1 (centres undefined) | 77* | -3 | 1 | nt | -6 | 0
Cc1cc(C)c(C)c(OCCOCCN2CCOCC2)c1 | 14 | 0 | 0 | nt | 2 | 2
Fc1ccc(NC(=S)Nc2nccs2)cc1 | 66* | 0 | -1 | 45 | -6 | -1
Cc1noc(C)c1COc1ccc(C(=O)Nc2ccccn2)cc1 | -10 | 0 | 0 | -3 | 3 | -3
O=C(N/N=C/c1ccc([N+](=O)[O-])o1)C1CC1 | 73* | -1 | 9 | -6 | -2 | -4
CS(=O)(=O)N(CC(=O)Nc1c(F)cccc1F)c1ccc(C23CC4CC(CC(C4)C2)C3)cc1 | 70* | -4 | 1 | nt | -2 | 1
COc1ccc(NC(=O)Nc2nc(C(N)Cc3ccc(C(F)(F)F)cc3)cs2)cc1 (centres undefined) | nt | -5 | -3 | 103 | nt | -1
Cc1ccc(C)c(-n2cc(CNCCCn3cccn3)c(-c3ccccc3)n2)c1 | 11 | 0 | -4 | 0 | -5 | -1
CCOC(=O)NC(=O)CSc1ccc(S(=O)(=O)N(C)C2CCCCC2)cn1 | nt | 0 | 4 | -6 | -5 | 1
COc1ccc(C(=O)c2no[n+]([O-])c2C(=O)c2ccc(OC)cc2)cc1 | -15 | 0 | -4 | 54* | -4 | 1
Cc1ccc(C(=O)Nc2ccccc2-c2ccccc2)cc1S(=O)(=O)Nc1cccc(C)c1C | 62* | 0 | -1 | nt | -4 | -1
CCOC(=O)C1C(C(=O)OC)=C(c2ccc(OC)cc2)c2ccccc2N1S(=O)(=O)C(F)(F)F (centres undefined) | nt | -2 | 1 | -32 | nt | 1
O=c1c2ccc(Cl)cc2[nH]c(=S)n1CCCN1CCOCC1 | -1 | -1 | -1 | -20 | -4 | 1
COc1ccccc1N(C(=O)c1ccncc1)c1nc(-c2ccc([N+](=O)[O-])cc2)cs1 | 62* | 0 | 10 | 6 | -6 | -2
COc1ccc(C(=O)CCN2CCN(c3ccccc3F)CC2)cc1 | 63* | 0 | -1 | 4 | -6 | 1
Cc1c[n+]([O-])ccc1Oc1ccc([N+](=O)[O-])cc1 | -23 | 4 | -1 | 24 | 2 | 0
Cc1sc2ncnc(N3CCC(C(=O)N(C)CC(=O)Nc4ccc(Cl)c(C(F)(F)F)c4)CC3)c2c1C | 58* | 0 | 1 | -71 | -6 | 0
Clc1ccc(/C=C/c2nc3ccccc3[nH]2)c(Cl)c1 | 58* | -3 | 0 | nt | -6 | 3
CCOc1cccc2sc(N(CCCN(C)C)C(=O)c3ccc(S(=O)(=O)N(C)c4ccccc4)cc3)nc12 | 56* | -3 | 1 | nt | -6 | -4
CC1(NC(=O)Cn2cc(C(F)(F)F)ccc2=O)CCS(=O)(=O)C1 (centres undefined) | nt | 0 | 2 | 15 | -1 | 1
CCCCCNC(=O)CCCCn1c(=O)[nH]c2cc(OCC)c(OCC)cc2c1=O | 9 | -3 | 3 | 36 | -3 | 0
Cc1cc(C)n(-c2nc(SCCN(C)C)c3c4c(sc3n2)COC(C)(C)C4)n1 | 65* | -1 | 0 | nt | -5 | 0
COc1ccc(Cn2c(SCc3cc(C)ccc3C)nc3cc(OC)c(OC)cc3c2=N)cc1 | 59* | -4 | 3 | 112* | -6 | 0
N#C/C(=C\c1ccc(N2CCCCC2)c([N+](=O)[O-])c1)c1nn(-c2ccccc2)c(N)c1C#N | 62* | 2 | -2 | nt | -5 | 0
CNNC(=S)Nc1cccc(C(F)(F)F)c1 | -16 | 1 | 1 | 8 | 0 | -1
SMILES | T cruzi inh | hiPSC survival | NR1D1 modulator | TAG inh | beta cell repl | PG9 binder
COc1ccc(C2CC(c3cccc(F)c3)=NN2c2ccc(S(N)(=O)=O)cc2)cc1 (centres undefined) | nt | 1 | -7 | 11 | nt | 4
CN(c1ccc(C(=O)NC2CCCCC2)cc1)S(=O)(=O)c1ccccc1 | -4 | -1 | 2 | -10 | 1 | -1
Cc1ccccc1OCc1n(CC(=O)OC2CC(C)CCC2C(C)C)c2ccccc2[n+]1C (centres undefined) | 65* | -5 | -7 | 76*! | -5 | 2
Cn1c(-c2cccc(OCc3ccccc3)c2)nc2c1c(=O)[nH]c(=O)n2Cc1ccccc1 | nt | -3 | 12 | nt | -7 | 0
Cc1cc(NC(=O)C23CC4CC(C2)CC(n2cnc([N+](=O)[O-])n2)(C4)C3)no1 | 55* | -1 | 3 | nt | 2 | -1
Cc1[nH]n(-c2ccccc2)c(=O)c1N=Nc1cccc([N+](=O)[O-])c1 | 61* | 0 | 5 | 35 | -3 | 0
Cc1cccc(CSc2cccc3cccnc23)c1 | 70* | 0 | 14 | 50* | -6 | 0
CC1CCC(C(C)C)C(OC(=O)Cn2c(-c3ccc(Br)cc3)[n+](C)c3ccccc32)C1 (centres undefined) | 63*! | -4 | -6 | 89* | -7 | -3
N#C/C(=C\c1ccc(-c2ccccc2C(=O)O)o1)c1nc2ccccc2[nH]1 | -5 | 0 | 13 | nt | -2 | -24
Cc1nn(Cc2ccc(Cl)cc2Cl)c(Cl)c1/C=N/NC(=O)CNc1cccc(C(F)(F)F)c1 | 71* | nt | nt | nt | -6 | nt
Cc1ccc(C)c(NC(=O)CCC(=O)NNC(=O)C(c2ccccc2)c2ccccc2)c1 | -8 | -2 | 1 | nt | 0 | 1
Fc1ccc(C2Nc3cccc4cccc(c34)N2)cc1 | -6 | 0 | 1 | nt | -6 | -3
CC1=Nc2ccccc2N=C(NC(=O)CN2CCN(c3ccccc3)CC2)C1c1ccccc1 (centres undefined) | 63* | 1 | -7 | 4 | -2 | -1
CC(C)CCNC(=O)c1onc(CSc2ccc(F)cc2)c1C(=O)NCCC(C)C | 39 | 21* | 1 | -13 | -6 | -1
COc1ccc2nc(NC(=O)C3CCCN(S(=O)(=O)c4cccc5nsnc45)C3)sc2c1 (centres undefined) | 20 | -1 | 8 | 37 | -3 | -1
COc1ccc2oc(C(=O)Nc3ccc(S(=O)(=O)N(C)C4CCN(C)CC4)cc3)c(C)c2c1 | 60* | 0 | 1 | nt | -6 | -1
CC1(C)Cc2ccccc2C(C(=O)c2ccccc2)=N1 | -5 | 0 | 8 | nt | 0 | -1
O=C(O)c1ccc(N/N=C/c2ccc(-c3ccc(Cl)cc3Cl)o2)cc1 | -13 | 0 | 2 | 53* | -6 | -3
CC(Nc1nc(N2CCCCC2)nc2ccccc12)c1ccccc1 (centres undefined) | 64* | -3 | -4 | nt | -6 | -1
CN(C)S(=O)(=O)c1ccc(C(=O)NCC(=O)Nc2ccc(F)c(F)c2)cc1 | -7 | 1 | -3 | nt | -1 | 0
O=[N+]([O-])c1ccc(/C=N/Nc2nc(N3CCCCC3)nc(N3CCCCC3)n2)o1 | 63* | 3 | 5 | nt | -6 | -2
N#CC1=C(N)Oc2cc3ccccc3cc2C1c1cccs1 (centres undefined) | -5 | 0 | 0 | 9 | 0 | -2
CC(C)(C)c1cc(N2CCOCC2)n2ncc(-c3ccc(Cl)cc3)c2n1 | -5 | 0 | 16 | nt | -6 | 0

From PubChem
